In ChEMBL document CHEMBL4118283, “Discovery of a novel 2-(1H-pyrazolo[3,4-b]pyridin-1-yl)thiazole derivative as an EP1 receptor antagonist and in vivo studies in a bone fracture model” (Bioorg Med Chem Lett, 2018):
The source made the active and inactive calls. The calls are words filed in the database; no cut-off is given here.

Assays:
[1] = biological target: T1, Prostaglandin E2 receptor EP1 subtype (Homo sapiens, UniProt P34995); test: Antagonist activity at EP1 receptor (unknown origin) by reporter gene assay; assay type: functional
T1 sequence (P34995 whole entry): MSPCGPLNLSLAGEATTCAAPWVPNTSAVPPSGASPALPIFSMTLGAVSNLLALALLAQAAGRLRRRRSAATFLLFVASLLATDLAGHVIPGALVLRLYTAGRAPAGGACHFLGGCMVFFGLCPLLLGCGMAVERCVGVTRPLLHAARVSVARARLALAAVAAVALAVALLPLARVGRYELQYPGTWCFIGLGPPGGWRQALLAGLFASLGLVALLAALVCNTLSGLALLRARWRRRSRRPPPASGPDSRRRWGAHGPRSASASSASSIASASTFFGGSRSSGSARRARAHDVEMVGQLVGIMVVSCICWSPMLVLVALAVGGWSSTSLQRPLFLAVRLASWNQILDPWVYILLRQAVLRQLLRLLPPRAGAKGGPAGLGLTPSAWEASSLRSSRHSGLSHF

[2] = biological target: T2, Prostaglandin E2 receptor EP3 subtype (Homo sapiens, UniProt P43115); test: Binding affinity to EP3 receptor (unknown origin)
T2 sequence (P43115 whole entry): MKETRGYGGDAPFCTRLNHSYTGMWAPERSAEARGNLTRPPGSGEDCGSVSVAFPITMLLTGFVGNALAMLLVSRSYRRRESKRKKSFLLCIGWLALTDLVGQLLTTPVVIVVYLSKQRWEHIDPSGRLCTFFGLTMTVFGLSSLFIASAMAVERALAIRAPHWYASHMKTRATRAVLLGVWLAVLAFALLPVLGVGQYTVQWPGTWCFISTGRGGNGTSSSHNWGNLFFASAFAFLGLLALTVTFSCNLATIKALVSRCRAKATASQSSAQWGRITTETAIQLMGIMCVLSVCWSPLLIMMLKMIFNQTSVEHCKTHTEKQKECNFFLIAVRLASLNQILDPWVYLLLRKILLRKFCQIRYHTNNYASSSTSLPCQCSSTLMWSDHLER

[3] = Cmax in Sprague-Dawley rat at 10 mg/kg, po by LC-MS/MS analysis; assay type: ADME, organism-based; parameters: dose 10 mg/kg, route oral; conditions: in vivo
How it was run: (§1)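 Single oral dose of 10, 30 or 100 mg/kg to 7-week-old female Sprague–Dawley rats (n = 3), vehicle 10% v/v DMSO, 5% v/v Cremophor EL, 85% v/v water. Subclavian-vein blood drawn at 0.5, 1, 2, 4, 8 and 24 h post dose; plasma separated by centrifugation and drug measured by LC-MS/MS.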

[4] = Intrinsic clearance in human; assay type: ADME, organism-based; conditions: in vivo
[5] = Cmax in Sprague-Dawley rat at 30 mg/kg, po by LC-MS/MS analysis; assay type: ADME, organism-based; parameters: dose 30 mg/kg, route oral; conditions: in vivo; how it was run: as §1
[6] = biological target: T1, Prostaglandin E2 receptor EP1 subtype; test: Binding affinity to EP1 receptor (unknown origin) by binding assay
[7] = Drug uptake in Sprague-Dawley rat plasma at 30 mg/kg, po bid for 4 weeks by LC-MS/MS analysis; assay type: ADME, organism-based; conditions: in vivo, 672 h
How it was run: (§2)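 Sprague–Dawley rats with femoral fractures dosed orally for 28 days (30 mg/kg once daily, 30 mg/kg twice daily, or 100 mg/kg once daily). Subclavian-vein blood taken 30 min before dosing (trough) or 1 h after dosing on days 1, 2, 3, 7, 14, 21 and 28; plasma drug measured by LC-MS/MS.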

[8] = tested on: Salmonella typhimurium; test: Mutagenicity in Salmonella typhimurium by Ames test; assay type: toxicity, organism-based; conditions: salmonella enterica subsp. enterica serovar typhimurium
[9] = Drug uptake in Sprague-Dawley rat plasma at 100 mg/kg, po qd for 4 weeks by LC-MS/MS analysis; assay type: ADME, organism-based; conditions: in vivo, 672 h; how it was run: as §2
[10] = Oral bioavailability in Sprague-Dawley rat at 10 to 100 mg/kg by LC-MS/MS analysis; assay type: ADME, organism-based; conditions: in vivo
[11] = tested on: Rattus norvegicus; test: Osteogenic activity in Sprague-Dawley rat drill-hole femoral fracture model assessed as callus formation at 100 mg/kg, po qd for 28 days; assay type: functional, organism-based; conditions: in the assay text read “closed” for “drill-hole”
How it was run: (§3)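 Closed mid-diaphyseal femur fracture in 8-week-old Sprague–Dawley rats under ip pentobarbital (50 mg/kg). Medial parapatellar arthrotomy, 1 mm drill hole at intercondylar fossa, 21-gauge needle inserted through the medullary canal, fracture by three-point bending. Oral drug or 0.5% MC vehicle given for 28 days. Radiographs at 0, 7, 14, 21, 28 days; outer hard callus area traced by image analysis.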

[12] = Cmax in Sprague-Dawley rat at 100 mg/kg, po by LC-MS/MS analysis; assay type: ADME, organism-based; parameters: dose 100 mg/kg, route oral; conditions: in vivo; how it was run: as §1
[13] = Protein binding in Sprague-Dawley rat plasma at 10 to 100 mg/kg, po by LC-MS/MS analysis; assay type: ADME, organism-based; conditions: read-out: PPB (converted)
[14] = tested on: Rattus norvegicus; test: Osteogenic activity in Sprague-Dawley rat drill-hole femoral fracture model assessed as callus formation at 30 mg/kg, po qd for 28 days; assay type: functional, organism-based; conditions: in the assay text read “closed” for “drill-hole”; how it was run: as §3
[15] = Drug uptake in Sprague-Dawley rat plasma at 100 mg/kg, po after 24 hrs by LC-MS/MS analysis; assay type: ADME, organism-based; conditions: in vivo; how it was run: as §1
[16] = tested on: Rattus norvegicus; test: AUC (0 to 8 hrs) in Sprague-Dawley rat at 10 to 100 mg/kg, po by LC-MS/MS analysis; assay type: ADME, organism-based; conditions: in vivo; how it was run: as §1
[17] = Cmax in Sprague-Dawley rat at 10 to 100 mg/kg, po by LC-MS/MS analysis; assay type: ADME, organism-based; conditions: in vivo; how it was run: as §1
[18] = Permeability in MDCK cells; assay type: ADME, cell-based, Canis lupus familiaris; conditions: dog, read-out: permeability
[19] = biological target: Prostaglandin E2 receptor EP2 subtype (Homo sapiens, UniProt P43116); test: Binding affinity to EP2 receptor (unknown origin)
[20] = tested on: Rattus norvegicus; test: Osteogenic activity in Sprague-Dawley rat drill-hole femoral fracture model assessed as callus formation at 30 mg/kg, po bid for 28 days; assay type: functional, organism-based; conditions: in the assay text read “closed” for “drill-hole”; how it was run: as §3
[21] = Drug uptake in Sprague-Dawley rat plasma at 30 mg/kg, po qd for 4 weeks by LC-MS/MS analysis; assay type: ADME, organism-based; conditions: in vivo, 672 h; how it was run: as §2
[22] = Intrinsic clearance in rat; assay type: ADME, organism-based; conditions: in vivo
[23] = biological target: Prostaglandin E2 receptor EP4 subtype (Homo sapiens, UniProt P35408); test: Binding affinity to EP4 receptor (unknown origin)
[24] = biological target: T3, Prostaglandin E2 receptor EP1 subtype (Homo sapiens) (UniProt P34995); test: Antagonist activity at EP1 receptor (unknown origin) at 100 nM by reporter gene assay relative to control; assay type: functional
T3 sequence (whole entry): T1 sequence (P34995 whole entry)

Sequence of Prostaglandin E2 receptor EP2 subtype (P43116 whole entry): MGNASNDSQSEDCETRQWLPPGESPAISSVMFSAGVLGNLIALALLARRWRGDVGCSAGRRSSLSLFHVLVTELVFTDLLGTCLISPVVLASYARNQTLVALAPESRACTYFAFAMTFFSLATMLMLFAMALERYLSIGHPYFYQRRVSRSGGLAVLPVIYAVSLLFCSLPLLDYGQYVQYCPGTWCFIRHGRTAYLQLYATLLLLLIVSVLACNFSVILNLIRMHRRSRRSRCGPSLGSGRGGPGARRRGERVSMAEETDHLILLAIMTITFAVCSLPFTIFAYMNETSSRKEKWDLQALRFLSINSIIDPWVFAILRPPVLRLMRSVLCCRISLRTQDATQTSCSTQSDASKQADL
Sequence of Prostaglandin E2 receptor EP4 subtype (P35408 whole entry): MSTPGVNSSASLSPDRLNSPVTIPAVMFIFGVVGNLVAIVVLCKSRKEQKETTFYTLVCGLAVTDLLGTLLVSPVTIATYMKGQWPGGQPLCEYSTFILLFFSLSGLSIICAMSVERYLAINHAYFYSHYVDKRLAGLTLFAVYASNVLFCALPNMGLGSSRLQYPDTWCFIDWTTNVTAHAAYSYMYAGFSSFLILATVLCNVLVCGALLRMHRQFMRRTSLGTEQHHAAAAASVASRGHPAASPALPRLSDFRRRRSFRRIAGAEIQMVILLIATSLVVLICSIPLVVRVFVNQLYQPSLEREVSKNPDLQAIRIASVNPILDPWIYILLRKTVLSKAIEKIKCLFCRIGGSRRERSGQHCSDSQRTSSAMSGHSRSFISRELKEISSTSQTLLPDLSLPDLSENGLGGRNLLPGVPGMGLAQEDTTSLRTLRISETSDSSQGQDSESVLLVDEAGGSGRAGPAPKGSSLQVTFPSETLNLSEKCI

## O=C(O)c1csc(-n2nc(-c3ccccc3)c3ccc(N4CCC4)nc32)n1
[1]
  IC50: 40 nM

## O=C(O)c1csc(-n2nc(-c3ccccc3)c3ccc(C(F)(F)F)nc32)n1
[2]
  Ki: > 5000 nM
[3]
  Cmax: 24.8 µM
[4]
  CLint scaled: 70 mL/min/kg
[5]
  Cmax: 75.1 µM
[6]
  Ki: 8.7 nM
[7]
  Drug uptake: Active
[8]
  Activity: Non-Toxic
[9]
  Drug uptake: Active
[10]
  bioavailability: 26%
[11]
  Activity: Active
[12]
  Cmax: 179 µM
[1]
  IC50: 0.3 nM
[13]
  fraction unbound: 0.026
[14]
  Activity: Active
[15]
  Drug uptake: Active
[16]
  AUC: 5.71 microM/L.hr
[17]
  Cmax: 2.62 µM
[18]
  Papp: 23.5 ×10⁻⁶ cm/s
[19]
  Ki: > 8700 nM
[20]
  Activity: Active
[21]
  Drug uptake: Active
[22]
  CLint scaled: 94 mL/min/kg
[23]
  Ki: > 2700 nM

## O=C(O)c1csc(-n2nc(C3=CCCCO3)c3ccc(C(F)(F)F)cc32)n1
[4]
  CLint scaled: 146 mL/min/kg
[1]
  IC50: 0.7 nM
[18]
  Papp: 39 ×10⁻⁶ cm/s
[22]
  CLint scaled: 232 mL/min/kg

## CN(C)c1ccc2c(-c3ccccc3)nn(-c3nc(C(=O)O)cs3)c2n1
[1]
  IC50: 12 nM

## O=C(O)c1csc(-n2nc(-c3ccccc3)c3ccc(C(F)(F)F)cc32)n1
[16]
  AUC: 9.27 microM/L.hr
[17]
  Cmax: 5.34 µM

## O=C(O)c1csc(-n2nc(-c3ccccc3)c3ncc(C(F)(F)F)cc32)n1
[1]
  IC50: 12 nM

## O=C(O)c1csc(Cn2nc(-c3ccccc3)c3ccc(C(F)(F)F)cc32)n1
[4]
  CLint scaled: 48 mL/min/kg
[1]
  IC50: 12 nM
[18]
  Papp: 19.7 ×10⁻⁶ cm/s
[22]
  CLint scaled: 111 mL/min/kg

## O=C(O)c1csc(-n2nc(-c3ccccc3)c3ccc(N4CCCC4)nc32)n1
[24]
  inhibition: 11%
